# Shown are actives, neighbours in structure and some others; about 2.9% of the full set was active somewhere.
# SIRT5 block: sirtuin-5 (human) deacylase inhibition. Purified SirT5, succinyl-peptide AMC, trypsin-coupled fluorescence. Q9NXA8. inhibition, % at 15 µM. actives 1.1% (n = 330,000); in the data active means inhibition above about 15%; inconclusive means no clear call, values can overlap the other calls
# Target sequence (Q9NXA8 whole entry, looked up): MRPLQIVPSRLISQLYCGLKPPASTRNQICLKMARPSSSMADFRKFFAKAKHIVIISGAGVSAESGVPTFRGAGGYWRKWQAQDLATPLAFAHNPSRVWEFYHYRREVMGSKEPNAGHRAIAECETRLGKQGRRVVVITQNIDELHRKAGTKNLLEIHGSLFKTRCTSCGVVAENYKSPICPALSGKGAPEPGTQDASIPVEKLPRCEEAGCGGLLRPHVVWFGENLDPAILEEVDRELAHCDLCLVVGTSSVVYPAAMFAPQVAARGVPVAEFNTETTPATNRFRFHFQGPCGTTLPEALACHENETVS
# DENV2 CPE: inhibitors of DENV2 cytopathic effect; DENV2-infected cells, cytopathic effect rescue, plate reader; CPE inhibition, % at 9.99 µM; actives 1.7% (n = 350,000); in the data active means CPE inhibition above about 20%, passing the limit was not always enough; inconclusive means no clear call, values can overlap the other calls; tested in BHK-21 cells;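 further: 0% = median of neutral control wells and 100% = median of positive control wells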
# E-sel inducer: E-selectin induction on HUVECs; P16581; HUVEC E-selectin immunofluorescence imaging; normalized: neutral wells 0, TNF-alpha wells 100; activation, % at 7.58 µM; actives 0.37% (n = 260,000);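 active means mean E-selectin-positive cell signal at least 10% of the positive control, reached in at least 60% of replicates, without over 20% cell loss; inconclusive means no rule given, readout overlaps actives, possibly toxicity-flagged; inactive means the rest, including those meeting only one limit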
#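 Assay system: HUVEC primary endothelial cells. Input: 3,000 HUVEC seeded per well. Doses: one compound dose added by pin transfer. Read-out basis: % PE-positive cells. Benchmarks: TNF-alpha high, DMSO low. Detection: immunofluorescence imaging. Buffer or medium: EGM-2, gelatin.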
# * hit, by the source's call; ? = inconclusive; nt = no result shown; ! = not active in a repeat.
SMILES,SIRT5 block,DENV2 CPE,E-sel inducer
CS(=O)(=O)N1CCC(C(=O)Nc2ccc(F)c(Cl)c2)CC1,-4.8,-5.9,nt
COCC#Cc1ccc2c(c1)O[C@H](CN(C)C(=O)c1ccccc1F)[C@H](C)CN([C@@H](C)CO)S2(=O)=O,nt,nt,0.1
C[C@H](CO)N1C[C@H](C)[C@H](CN(C)C(=O)NC2CCCCC2)Oc2ccc(NC(=O)Cc3ccccc3)cc2C1=O,2.2,33.2*,-9.8
CN1C(=O)c2cc(NC(=O)NC3CCCC3)ccc2OC[C@H]2O[C@H](CC(=O)O)CC[C@@H]21,-3.2,-2.3,0.0
COc1ccc(C#Cc2cnc3c(c2)C(=O)N([C@H](C)CO)C[C@H](C)[C@@H](CN(C)C(C)=O)O3)cc1,1.0,-3.7,0.9
O=C(Nc1ccccc1F)N(Cc1ccc(F)cc1)Cc1nc2ccccc2c(=O)[nH]1,-0.5,5.8,16.5
C=C(C)C(=O)N1CC2(CC(c3cccc(NC(=O)CCCCC)c3)=NO2)C[C@H]1C(N)=O (some centres not stated),23.4*,-3.4,-0.1
CN(C)c1ccc(S(=O)(=O)N(C)C)cc1NC(=O)Cc1cccc2ccccc12,-0.5,9.4,nt
Cc1ccc(OCCNC(=O)CCC(=O)N2CCOCC2)cc1,-2.7,1.7,0.1
NC(=O)N/N=C1\CCS(=O)(=O)c2ccc(F)cc21,0.7,7.3,-0.1
C[C@@H]1CN([C@H](C)CO)C(=O)c2cc(NC(=O)c3ccncc3)ccc2O[C@@H](C)CCCCO[C@H]1CN(C)C(=O)Nc1ccc(F)cc1,1.9,26.4*,0.2
CCOC(=O)C1=C(C(=O)OCC)N(CC2CCCCC2)CCC1=O,nt,-2.0,0.0
Cc1ccc(-n2nnc3c(=O)n(CC(=O)NCc4ccco4)cnc32)cc1,0.9,-3.7,-0.7
CCCC#Cc1ccc([C@@H]2[C@@H](CO)N3C(=O)CN(C(=O)NC4CCCC4)C[C@@H]23)cc1,0.8,12.0,0.2
Cc1ccc(S(=O)(=O)N(C)C[C@@H]2OCCCC[C@@H](C)Oc3ccc(NS(=O)(=O)c4cn(C)cn4)cc3C(=O)N([C@H](C)CO)C[C@H]2C)cc1,-5.3,2.8,nt
COc1ccc2c3c(n(C)c2c1)[C@@H](CO)NCC31CN(C(=O)c2cccc(F)c2)C1,2.4,-0.5,0.0
COc1ccccc1C(=O)NC(=S)Nc1ccc2[nH]c(=O)[nH]c2c1,-3.3,3.0,nt
CO[C@H]1CN(C)C(=O)c2cc(NC(=O)Nc3ccccc3)ccc2OC[C@@H](C)N(C(C)=O)C[C@@H]1C,0.1,9.4,0.1
Cc1noc(C)c1S(=O)(=O)N(C)C[C@H]1OCCCC[C@@H](C)Oc2ccc(NS(=O)(=O)c3ccc(Cl)cc3)cc2C(=O)N([C@@H](C)CO)C[C@@H]1C,-1.0,30.6*,0.4
C[C@H]1CN([C@@H](C)CO)C(=O)CCCn2nncc2CO[C@H]1CN(C)S(=O)(=O)c1ccccc1F,-1.5,27.4*!,-0.2
CCC(=O)Nc1ccc2c(c1)OC[C@@H](C)NC[C@@H](C)[C@@H](OC)CN(C)C2=O,-3.2,0.2,-0.1
Cc1noc(C)c1NC(=O)N(C)C[C@H]1Oc2c(NC(=O)Nc3ccc4c(c3)OCO4)cccc2C(=O)N([C@H](C)CO)C[C@H]1C,-9.5,23.8*,-0.2
O=C(c1cccc(F)c1)N1CC2(C1)[C@H](c1ccccc1)[C@@H](CO)N2C(=O)C1CC1,-0.7,19.0,0.2
O=C1c2oc3ccccc3c(=O)c2C(c2cccc(O)c2)N1CCCN1CCOCC1 (configuration not stated),nt,6.0,0.8
CN1c2ccc(C#Cc3cccnc3)cc2[C@@H]2[C@@H](CCN2C(=O)c2cccc(F)c2)[C@H]1CO,nt,59.0*,-0.2
SMILES,SIRT5 block,DENV2 CPE,E-sel inducer
CCC(=O)Nc1ccc2c(c1)C(=O)N(C)[C@@H]1CC[C@@H](CC(=O)NC3Cc4ccccc4C3)O[C@@H]1CO2,-0.7,30.4*,0.0
C[C@@H]1CN([C@@H](C)CO)C(=O)Cc2cc(NS(=O)(=O)c3ccc(Cl)cc3)ccc2O[C@@H]1CN(C)C(=O)NC1CCCCC1,0.6,-5.1,-1.7
Cc1cc(C(=O)Nc2ccccc2C)n(-c2ccccc2)n1,-10.3,9.2,?
COc1ccccc1CNC(=O)C1CCC(CNS(=O)(=O)c2ccc(NC(C)=O)cc2)CC1 (configuration not stated),6.4,?,nt
C[C@@H]1CCCCO[C@H](CN(C)Cc2ccc(C(F)(F)F)cc2)[C@H](C)CN([C@H](C)CO)C(=O)c2cc(NS(=O)(=O)c3ccccc3)ccc2O1,-3.9,-14.7,1.0
C[C@@H]1CN([C@@H](C)CO)C(=O)c2cc(NC(=O)Nc3ccc(C(F)(F)F)cc3)ccc2O[C@@H]1CN(C)S(=O)(=O)c1ccc(Cl)cc1,5.0,?,0.5
C[C@H](CO)N1C[C@H](C)[C@H](CN(C)Cc2ccc(Cl)c(Cl)c2)Oc2c(NC(=O)c3cnccn3)cccc2C1=O,1.4,-9.6,3.5
CO[C@H]1CN(C)C(=O)c2cc(NC(=O)CC(F)(F)F)ccc2OC[C@@H](C)N(C(=O)C2CCCCC2)C[C@@H]1C,28.4*,-0.8,0.2
CC(=O)c1cccc(NC(=O)C2=CC(c3ccco3)=NS(=O)(=O)N2C)c1,0.1,2.4,nt
COc1ccc(CN(C)C[C@@H]2Oc3c(NC(=O)c4cnccn4)cccc3C(=O)N([C@@H](C)CO)C[C@H]2C)cc1,-3.2,1.1,53.7*
Cc1ccc(C(C)C)cc1OCC(=O)N/N=C/c1ccc2c(c1)OCCO2,0.6,10.8,0.9
C[C@@H]1CN([C@@H](C)CO)C(=O)Cc2cc(NS(=O)(=O)c3ccc(Cl)cc3)ccc2O[C@@H]1CN(C)CC1CCCCC1,20.3*,-4.0,18.8
CC(=O)OCC(O)C1(O)CCC2C3CCC4=CC(=O)CCC4(C)C3C(O)CC21C (configuration not stated),1.8,22.4*,nt
Cc1ccc(S(=O)(=O)Nc2ccccc2C(O)c2ccccc2)cc1 (configuration not stated),-2.9,2.1,-0.4
NC(=S)N=Nc1c(O)n(CCCl)c2ccccc12,18.8*,5.5,nt
O=C(Nc1ccccc1F)N1CCCCN2[C@H](CO)[C@@H](c3ccc(-c4cccnc4)cc3)[C@@H]2C1,-2.4,-2.3,0.3
C[C@H](CO)N1C[C@H](C)[C@H](CN(C)C(=O)Nc2ccc(C(F)(F)F)cc2)OCCCC[C@H](C)Oc2ccc(NC(=O)Nc3ccc(F)cc3)cc2C1=O,16.7*,2.2,1.0
Cc1noc(C)c1NC(=O)Nc1ccc2c(c1)C(=O)N([C@@H](C)CO)C[C@@H](C)[C@H](CN(C)Cc1ccc(Cl)c(Cl)c1)OCCCC[C@H](C)O2,7.2,1.6,-0.1
Cc1ccc(-c2ccc(/C=C3/NC(=O)NC3=O)o2)cc1[N+](=O)[O-],0.7,-0.3,nt
Cc1ccc(S(=O)(=O)CC(=O)Nc2ccc3nc(C)sc3c2)cc1,23.6*,-4.6,nt
OC[C@@H]1[C@H](c2ccccc2)C2(CN(Cc3nccs3)C2)N1Cc1cccnc1,19.7*,-5.9,0.1
